IMP-1 inh-1 = blocks Pseudomonas aeruginosa IMP-1 metallo-beta-lactamase. purified IMP-1, nitrocefin hydrolysis, epi-absorbance fluorescence. inhibition, % at 5.6 µM. hit rate 0.45% among 290,000. AID 1556;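 active = inhibition above the mean plus 3 SD of all compounds in the same screening run, cut at about 4.5% in these data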
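Material – recombinant IMP-1 enzyme, purified · Amount – IMP-1 0.2 nM before substrate addition · Medium – HEPES buffer pH 7.1 with ZnSO4 and Brij 35 · Timing – 25 °C, 15 min preincubation, 25 min reaction · Measured by – plate fluorescence quenching by hydrolysis product, ex 480/em 530 nm · Read-out – percent enzyme inhibition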
PolyA inhibitor = inhibitors of polyadenylation in S. cerevisiae; S. cerevisiae SKY197-pL101 polyadenylation reporter, beta-gal luminescence; efflux-impaired pdr1/pdr3 knockout yeast; score 100 = 6 SD above DMSO; activity score, % at 12 µM; hit rate 0.02% among 300,000;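 active = lowest replicate activity score at least 50, where 100 means six control SD above control mean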;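 note: yeast exposed to compound for 9 h at 30 °C; higher score means more reporter readthrough which indicates perturbed polyadenylation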
proCasp3 act = procaspase-3 (human) activation | hit rate 0.11% among 330,000 | recombinant procaspase-3 D3A, Ac-DEVD-pNA absorbance 405 nm | activation, % at 8.5 µM | AID 463141;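 active = activation above the mean of all tested compounds plus 3 SD, cut at about 21% in these data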
Target sequence (P42574 whole entry D9A/D28A/D175A): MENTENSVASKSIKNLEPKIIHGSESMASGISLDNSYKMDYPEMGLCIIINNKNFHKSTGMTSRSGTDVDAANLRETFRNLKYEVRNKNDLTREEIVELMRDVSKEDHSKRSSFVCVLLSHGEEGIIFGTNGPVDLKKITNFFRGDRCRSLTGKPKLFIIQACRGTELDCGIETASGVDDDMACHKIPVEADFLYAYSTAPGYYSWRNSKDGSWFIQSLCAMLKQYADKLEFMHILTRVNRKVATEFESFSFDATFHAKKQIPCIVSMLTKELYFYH
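Evaluation: percent activation relative to control range; Material: Procaspase-3 D3A mutant, all three cleavage aspartates alanine; Compound: single dose, 8.5 µM nominal compound, 0.8% DMSO; Replication: one well per compound; Signal: absorbance at 405 nm, 0 and 120 min; Schedule: 1 h preincubation plus 2 h reaction at 25 °C.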
Neddylation inh = inhibitors of human cullin neddylation | P61081+Q13564 | TR-FRET cullin neddylation, biochemical | calls only at 25 µM | hit rate 0.58% among 360,000; in the data active = inhibition above about 36%
VIM-2 inh = inhibitors of Pseudomonas aeruginosa VIM-2 metallo-beta-lactamase; purified VIM-2, nitrocefin hydrolysis, epi-absorbance fluorescence; inhibition, % at 5.6 µM; hit rate 0.89% among 290,000; AID 1527;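 active = inhibition above the mean of all tested compounds plus 3 SD, cutoff set per screening run, cut at about 7.5% in these data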;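 note: red hydrolysis product quenches plate fluorescence so inhibitors raise well fluorescence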
procasp7 counter = counter-screen for procaspase-3 activators: activators of human procaspase-7 | P55210 | recombinant procaspase-7, Ac-DEVD-pNA absorbance 405 nm; D23A/D198A/D206A triple mutant, cannot self-cleave; scale: DMSO 0, 5 µM enzyme 100 | activation, % at 8.5 µM | hit rate 0.093% among 330,000 | AID 463210;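 active = percent activation above the screen-wide mean plus 3 SD, cut at about 25% in these data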
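signal = Epi-absorbance of released pNA at 405 nm, two timepoints | assay system = Uncleavable procaspase-7 mutant enzyme | reagent = Ac-DEVD-pNA substrate, 400 µM as added | times = 1 h enzyme–compound preincubation and 2 h substrate reaction, both 25 °C | benchmarks = low DMSO alone, high DMSO plus 5 µM PC-7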
IMP-1 inh-2 = selectivity counter-screen for VIM-2 inhibitors: IMP-1 metallo-beta-lactamase inhibitors | 1,300 tested, under 10 active | AID 1856 | shares compounds with VIM-2 inh | purified IMP-1, nitrocefin hydrolysis, epi-absorbance fluorescence | inhibition, % at 5.6 µM; call rule not given here
VIM-2 FRET ctr = counter-screen for VIM-2 inhibitors: epi-absorbance artifacts via FRET | purified VIM-2, CCF2 FRET substrate hydrolysis | hit rate 23% among 1,300 | inhibition, % at 5.6 µM | shares compounds with VIM-2 inh;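 active = inhibition above the mean of all tested compounds plus 3 SD, cut at about 19% in these data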
TEM-1 inh = selectivity counter-screen for VIM-2 inhibitors: E. coli TEM-1 inhibitors; shares compounds with VIM-2 inh; Purified TEM-1, nitrocefin hydrolysis, epi-absorbance fluorescence; AID 1866; hit rate 3% among 1,300; inhibition, % at 5.6 µM;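 active = inhibition above that campaign's mean inhibition plus 3 SD, cut at about 0.46% in these data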
Target sequence (P62593 whole entry, looked up): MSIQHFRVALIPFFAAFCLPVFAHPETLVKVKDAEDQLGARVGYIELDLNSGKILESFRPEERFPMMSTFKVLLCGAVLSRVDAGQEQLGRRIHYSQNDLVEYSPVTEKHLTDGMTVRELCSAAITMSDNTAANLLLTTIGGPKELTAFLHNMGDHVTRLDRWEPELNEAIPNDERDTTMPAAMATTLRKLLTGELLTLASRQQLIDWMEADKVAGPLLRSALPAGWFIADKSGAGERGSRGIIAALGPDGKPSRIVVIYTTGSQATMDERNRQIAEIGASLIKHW
VIM-2 confirm 2 = confirmation of P. aeruginosa VIM-2 metallo-beta-lactamase inhibitors; shares compounds with VIM-2 inh; purified VIM-2, nitrocefin hydrolysis, epi-absorbance; inhibition, % at 5.6 µM; hit rate 96% among 1,300;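 active = inhibition of the VIM-2 beta-lactamase enzyme above about 11% from the earlier first-round screen, limit read from the data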
Numbers stand for hits; i = inactive; nt = no result given. Hits are enriched below; roughly 1.7% of the tested compounds scored in any of these assays.

SMILES	IMP-1 inh-1	PolyA inhibitor	proCasp3 act	Neddylation inh	VIM-2 inh	procasp7 counter	IMP-1 inh-2	VIM-2 FRET ctr	TEM-1 inh	VIM-2 confirm 2
COC(=O)[C@@H](NC(=O)c1ccc(OC2CCN(Cc3ccccn3)CC2)cc1)C(C)C	i	i	i	i	i	i	nt	nt	nt	nt
O=[N+]([O-])c1cncc([N+](=O)[O-])c1Nc1cccc(O)c1	i	i	i	i	i	i	nt	nt	nt	nt
Clc1ccc(-c2nnc3sc(-c4ccccn4)nn23)cc1	i	nt	nt	nt	i	nt	nt	nt	nt	nt
CC(C(=O)NCC(=O)Nc1ccc(F)c(F)c1F)N1CCN(Cc2ccc(C#N)cc2)CC1 (stereo unspecified)	nt	nt	i	i	nt	i	nt	nt	nt	nt
COC(=O)CCC(=O)OC1(C)C(=O)C=C2C=C(C3CC3)N(c3ccc(CO)cc3)C=C2C1=O (stereo unspecified)	nt	i	i	nt	nt	i	nt	nt	nt	nt
Cc1cccc(-c2cc3nc(C)cc(NCCCn4ccnc4)n3n2)c1	i	i	i	nt	48	i	i	i	i	60
Cc1ccc(C(C)C)c(OCCCNCc2cccnc2)c1	i	i	i	i	i	i	nt	nt	nt	nt
Cn1c(=O)n(C)c2cc(/C=N/n3cnnc3)ccc21	i	i	i	i	15	i	i	i	i	45
CC(=O)n1cc([C@H]2C=C(C(=O)NCc3ccccc3)O[C@@H](OCCCCO)C2)c2ccccc21	i	i	i	i	i	i	nt	nt	nt	nt
Cc1c(Br)c(O)c(Br)c(O)c1/C=N/n1c(-c2ccccc2)n[nH]c1=S	i	i	i	i	19	i	i	26	i	27
CN(C)CCCNc1ccc(-c2n[nH]c(=O)c3ccccc23)cc1[N+](=O)[O-]	i	i	i	i	59	i	i	i	i	68
CCc1ccc2nc(N=C(N)N)nc(C)c2c1	i	i	i	i	i	i	nt	nt	nt	nt
Oc1c(Br)cc(/C=N/n2c(-c3ccccc3)n[nH]c2=S)cc1Br	i	i	nt	i	27	nt	i	50	i	39
Cc1c(OCC(=O)NCCN2CCOCC2)ccc2c3c(c(=O)oc12)CCC3	i	i	i	i	26.9	i	i	i	i	31.2
CC(=O)c1ccc(S(=O)(=O)NCc2ccc(C(=O)N(C)CC(=O)Nc3cccc(F)c3)cc2)cc1	i	i	i	i	i	i	nt	nt	nt	nt
Cc1c(OCC(=O)NCCCN2CCOCC2)ccc2c3c(c(=O)oc12)CCCC3	i	i	i	i	12.5	i	i	i	i	21.7
COc1ccc(CNC(=O)COC(=O)CCOc2ccc(C)cc2)cc1OC	nt	i	i	i	nt	i	nt	nt	nt	nt
Cc1c(OCC(=O)NCCN2CCOCC2)ccc2c1oc(=O)c1ccccc12	i	i	i	nt	27.8	i	i	i	i	37.7
CCC1CCCCN1CCCNC(=O)c1cc2c(=O)oc3ccc(C)cc3c2s1 (stereo unspecified)	i	i	i	i	12.4	i	i	i	i	16.9
COc1ccc(Cc2c(-c3ccc(C)cc3)nc3cc(C)c(Br)c(C)n23)c(C)c1	nt	nt	nt	i	nt	nt	nt	nt	nt	nt
Cc1c(OCC(=O)NCCCN2CCCC2=O)ccc2c3c(c(=O)oc12)CCCC3	i	i	i	i	12.3	i	i	i	i	20.7
COc1ccc(-c2nc3c4ccccc4[nH]c(=O)n3n2)cc1	i	i	i	i	i	i	nt	nt	nt	nt
CCc1cc(=O)oc2c3c(cc(OCC(=O)NCc4ccncc4)c12)OC(C)(C)CC3	i	i	i	nt	16	i	i	i	i	27
Cc1cc(C)n2nc(C(=O)OCC(=O)c3cc(C)n(C)c3C)nc2n1	i	i	i	i	i	i	nt	nt	nt	nt
Cc1nc(-c2ccccn2)nc(N2CCOCC2)c1Cl	i	i	i	i	18	i	i	i	i	30
SMILES	IMP-1 inh-1	PolyA inhibitor	proCasp3 act	Neddylation inh	VIM-2 inh	procasp7 counter	IMP-1 inh-2	VIM-2 FRET ctr	TEM-1 inh	VIM-2 confirm 2
O=C(COc1ccccc1)NCc1nnc2c3ccccc3c(-c3ccccc3)nn12	i	i	i	i	18	i	i	i	1.0	39
O=C(O)c1cccc2c1C(=O)c1ccccc1-2	i	i	i	i	13.7	i	i	31.4	i	16.9
NC(=O)COc1cc2oc(=O)c3c(c2cc1Cl)CCCC3	i	i	i	i	14	i	i	i	i	19
Cc1nc2cc(-c3ccc(Cl)cc3)nn2c(NCCN(C)C)c1C	i	i	i	nt	18.6	i	i	i	i	44.4
O=c1oc2c3c4c(cc2c2c1CCC2)OCCN4CCC3	i	nt	i	nt	14.0	i	i	i	i	36.8
C=CCn1c2ccccc2c2nnc(SCCN3CCCCC3)nc21	i	i	i	i	18.5	i	i	i	i	22.4
O=C(O)c1csc(-n2nc(-c3ccccc3)cc2C(F)(F)F)n1	i	i	i	i	36	i	i	i	i	i
O=C(C1=C(O)/C(=C/c2ccc(O)cc2)CCC1)C(F)(F)F	i	nt	i	i	i	i	nt	nt	nt	nt
COC(=O)CN(c1ccc(Cl)cc1C)S(C)(=O)=O	i	i	i	i	i	i	nt	nt	nt	nt
O=C(COc1cc2oc(=O)c3c(c2cc1Cl)CCC3)NCCN1CCOCC1	i	i	i	i	23	i	i	i	i	30
O=[N+]([O-])c1cc(S(=O)(=O)Nc2ccccc2)ccc1Nc1ccccc1	nt	nt	nt	i	nt	nt	nt	nt	nt	nt
Cc1ccc(/C=N/n2c(-c3ccccc3)n[nH]c2=S)cc1	i	i	i	i	i	i	nt	nt	nt	nt
CC(=O)N/N=C/c1cc(C(C)C)cc(/C=N/NC(C)=O)c1O	i	i	i	i	34	i	i	i	i	47
CC(C)[C@H](NC(=O)N1CC(=O)Nc2ccccc21)C(=O)N[C@H](Cc1c[nH]c2ccccc12)C(=O)O	i	i	i	i	13.3	i	i	22.0	i	12.3
CN1C(=O)C2(N=c3ccccc3=N2)c2ccccc21	i	i	i	i	19	i	i	i	i	34
Cc1nc(-c2ccccn2)nc(N(C)c2ccccc2)c1Cl	i	i	i	i	21	i	i	i	i	34
c1ccc(Cn2c3ccccc3c3nnc(SCCN4CCCCC4)nc32)cc1	i	i	i	i	27.1	i	i	i	i	42.4
COc1ccc(C#Cc2ccc3c(c2)c(=O)c2ccccc2n3C)cc1	i	i	i	i	15.4	i	i	i	i	13.9
